In ChEMBL document CHEMBL1147196, “Chemotherapy of leishmaniasis. Part V: Synthesis and in vitro bioevaluation of novel pyridinone derivatives” (Eur J Med Chem, 2007):
Converted amounts (≈) assume the structure as drawn. The source made the active and inactive calls. The calls are words filed in the database; no cut-off is given here.

What was measured:
Leishmania donovani [1] = experiment: Antipromastigote activity against Leishmania donovani MHOM IN/Dd8 assessed as luciferase activity after 72 hrs; format: functional, organism-based; conditions: for IC50 / IC90: MHOM IN/Dd8, 72 h
Procedure, shortened: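 Firefly-luciferase-transfected promastigotes kept in medium 199 + 10% FCS, penicillin/streptomycin, G418 selection. Late-log cells seeded 5 × 10^5/well, 72 h with serial dilutions (2.5–50 mg/ml as printed) in DMSO; DMSO dilution controls. Aliquot mixed 1:1 with Steady-Glo, luminescence (RLU). % inhibition = (N−n)/N × 100 vs untreated control; IC50 by probit analysis.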

Leishmania donovani [2] = experiment: Antiamastigote activity against Leishmania donovani MHOM IN/Dd8 in mouse J-774A.1 cells by luciferase reporter gene assay after 72 hrs; format: functional, organism-based, J774.A1; conditions: for IC50: Leishmania donovani, MHOM IN/Dd8, J774.A1, 72 h
Procedure, shortened: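 J-774A.1 mouse macrophages seeded 5 × 10^4 cells/well in RPMI-1640 + 10% FCS, 37 °C, CO2; after 24 h infected with stationary-phase luciferase-expressing promastigotes (2.5 × 10^5/well). Test material added in fresh complete medium (2.5–50 mg/ml range as printed), 72 h, 37 °C. Medium removed, PBS plus Steady-Glo, luminescence read. Inhibition vs untreated control RLU; IC50 by probit analysis.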

IC50 (Leishmania donovani [1]) | IC90 (Leishmania donovani [1]) | IC90 (Leishmania donovani [2]) | IC50 (Leishmania donovani [2]) | Activity (Leishmania donovani [1]) | SMILES
0.58 µg/mL (≈ 1.7 µM) | 0.88 µg/mL (≈ 2.58 µM) |  |  |  | N=C(N)c1ccc(OCCCCCOc2ccc(C(=N)N)cc2)cc1 [PENTAMIDINE]
18.7 µg/mL (≈ 58.3 µM) | 122 µg/mL (≈ 382 µM) | 112.99 µg/mL (≈ 353 µM) | 12.9 µg/mL (≈ 40.2 µM) |  | Cc1occc(=O)c1OCCCCCOc1c(C)occc1=O
12.6 µg/mL (≈ 23.7 µM) | 43.8 µg/mL (≈ 82.5 µM) |  |  |  | COc1ccc(-n2ccc(=O)c(OCCCCCOc3c(C)n(-c4ccc(OC)cc4)ccc3=O)c2C)cc1
15.7 µg/mL (≈ 36.5 µM) | 38.7 µg/mL (≈ 90.1 µM) |  |  |  | Cc1occc(=O)c1OCCCCCOc1c(C)n(-c2ccc(Cl)cc2)ccc1=O
4.59 µg/mL (≈ 11.4 µM) | 10.7 µg/mL (≈ 26.6 µM) | 102.89 µg/mL (≈ 256 µM) | 24 µg/mL (≈ 59.8 µM) |  | Cc1occc(=O)c1OCCCCCOc1c(C)n(C2CCCCC2)ccc1=O
7.37 µg/mL (≈ 14 µM) | 19.1 µg/mL (≈ 36.2 µM) | 42.3 µg/mL (≈ 80.3 µM) | 8.57 µg/mL (≈ 16.3 µM) |  | Cc1cccc(-n2ccc(=O)c(OCCCCCOc3c(C)n(-c4cccc(C)c4C)ccc3=O)c2C)c1C
22.7 µg/mL (≈ 48.2 µM) | 49.8 µg/mL (≈ 106 µM) |  |  |  | Cc1c(OCCCCCOc2c(C)n(-c3ccccc3)ccc2=O)c(=O)ccn1-c1ccccc1
43.6 µg/mL (≈ 105 µM) | 856 µg/mL (≈ 2070 µM) |  |  |  | Cc1occc(=O)c1OCCCCCOc1c(C)n(-c2ccc(F)cc2)ccc1=O
9.98 µg/mL (≈ 20 µM) | 29.3 µg/mL (≈ 58.7 µM) | 99.48 µg/mL (≈ 200 µM) | 13.2 µg/mL (≈ 26.4 µM) |  | Cc1c(OCCCCCOc2c(C)n(Cc3ccccc3)ccc2=O)c(=O)ccn1Cc1ccccc1
 |  | 0.1571 µg/mL (≈ 0.17 µM) | 0.00646 µg/mL (≈ 0.00699 µM) |  | C[C@@H]1[C@H](O)[C@@H](C)/C=C/C=C/C=C/C=C/C=C/C=C/C=C/[C@H](O[C@@H]2O[C@H](C)[C@@H](O)[C@H](N)[C@@H]2O)C[C@@H]2O[C@](O)(C[C@@H](O)C[C@@H](O)[C@H](O)CC[C@@H](O)C[C@@H](O)CC(=O)O[C@H]1C)C[C@H](O)[C@H]2C(=O)O [AMPHOTERICIN B]
5.75 µg/mL (≈ 13.1 µM) | 20.2 µg/mL (≈ 45.9 µM) | 28.58 µg/mL (≈ 64.9 µM) | 6.15 µg/mL (≈ 14 µM) |  | Cc1occc(=O)c1OCCCCCOc1c(C)n(-c2ccc([N+](=O)[O-])cc2)ccc1=O
 |  |  |  | inactive | Cc1c(OCCCCCOc2c(C)n(-c3ccc(F)cc3)ccc2=O)c(=O)ccn1-c1ccc(F)cc1
13.5 µg/mL (≈ 33.1 µM) | 47.9 µg/mL (≈ 117 µM) |  |  |  | Cc1occc(=O)c1OCCCCCOc1c(C)n(Cc2ccccc2)ccc1=O
17.9 µg/mL (≈ 42.2 µM) | 57.9 µg/mL (≈ 137 µM) |  |  |  | Cc1cccc(C)c1-n1ccc(=O)c(OCCCCCOc2c(C)occc2=O)c1C
4.04 µg/mL (≈ 9.5 µM) | 13.3 µg/mL (≈ 31.3 µM) | 38.08 µg/mL (≈ 89.5 µM) | 5.32 µg/mL (≈ 12.5 µM) |  | COc1ccccc1-n1ccc(=O)c(OCCCCCOc2c(C)occc2=O)c1C
6.91 µg/mL (≈ 13.1 µM) | 12.5 µg/mL (≈ 23.7 µM) | 48.43 µg/mL (≈ 92 µM) | 9.64 µg/mL (≈ 18.3 µM) |  | Cc1cccc(C)c1-n1ccc(=O)c(OCCCCCOc2c(C)n(-c3c(C)cccc3C)ccc2=O)c1C
 |  | 107.51 µg/mL (≈ 264 µM) | 33.9 µg/mL (≈ 83.2 µM) |  | CCCCCCCCCCCCCCCCOP(=O)([O-])OCC[N+](C)(C)C [MILTEFOSINE]
4.57 µg/mL (≈ 9.47 µM) | 18.6 µg/mL (≈ 38.6 µM) | 62.23 µg/mL (≈ 129 µM) | 22.8 µg/mL (≈ 47.2 µM) |  | Cc1c(OCCCCCOc2c(C)n(C3CCCCC3)ccc2=O)c(=O)ccn1C1CCCCC1
